From ChEMBL document CHEMBL4513216, “Probing the Open Global Health Chemical Diversity Library for Multistage-Active Starting Points for Next-Generation Antimalarials” (ACS Infect Dis, 2020)

Test: Toxicity liver stage against HepG2, at 10uM
Assay type: cell-based
Set-up: test concentration 10 uM, cell line HepG2-A16-CD81EGFP
Details: human, HepG2-A16-CD81EGFP cells; read-out: INHIBITION
Summary of the method: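 Uninfected HepG2-A16-CD81EGFP cells, 3 × 10^3 per well, 1536-well, plated on prespotted compound at 10 μM final, parasite-free screening media added to match infected plates; puromycin 10 μM positive, DMSO 0.5% negative; run in parallel with 48 h PbLuc assay at 37 °C, 5% CO2; viability by CellTiter-Glo luminescence, normalized to controls.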

SMILES	cytotoxicity at 10 µM [%]
CC(C)c1ccc(C(C)N2CCCN(C(N)=O)CC2)cc1 (stereo unspecified)	-4.24
C1CCCN(c2nc(C3CC3)no2)CC1	-5.59
CCCNC(=O)C(C)Nc1cccc(Oc2ccc(C#N)cn2)c1 (stereo unspecified)	-7.99
Cc1cc(NC(=O)Cc2ccccc2O)cnc1N1CCCCC1	-0.134
CCN(C(=O)c1ccc2c(c1)OCO2)C1CC(=O)NC1=O (stereo unspecified)	-3.04
Cc1n[nH]cc1CNCC(c1ccsc1)N(C)C (stereo unspecified)	3.05
CSC1(CNC(=O)CCc2ccc(Cl)s2)CCOCC1	6.45
CCc1csc(C2CCCN(C(=O)c3cnn(CC)c3)C2)n1 (stereo unspecified)	4.73
COc1c(C2CCCN2C(=O)c2cc(Cl)c[nH]2)c(C)nn1C (stereo unspecified)	4.6
Cc1nn(C)c(C)c1CCC(=O)N1CCCC1Cn1cccn1 (stereo unspecified)	1.78
COCCN(C)C[C@@H]1CN(C(=O)c2ccc(C)cc2)C[C@@H]1CO	-9.21
COc1cccc2c1OCC(CNC(=O)CCn1cnnn1)C2 (stereo unspecified)	-144
CN1CC2(CCN(C(=O)CCc3nc4cccnc4n3C)C2)OC1=O (stereo unspecified)	1.56
CC(=O)N[C@@H](CC(C)C)C(=O)N1CCC(n2cc(CO)nn2)CC1	9.56
Cc1ccc(N2CCN(C(=O)C(O)c3cccc(Cl)c3)CC2=O)cc1 (stereo unspecified)	-5.01
Cc1ccnc(NC(=O)c2ccc(C)o2)c1	-4.33
COCCN(C)CCN1CC2(CCN(C3CCCCC3)CC2)OC1=O	3.73
O=C(O)C1CCN(C[C@H]2CC[C@@H](Cc3ccc4c(c3)OCO4)O2)CC1	-7.48
CCc1ocnc1C(=O)N1CCC(C2CCN(c3ncccn3)CC2)C1 (stereo unspecified)	3.6

SMILES	cytotoxicity at 10 µM [%]
CCN(CC)CCn1ccnc1-c1cccc(O)c1	-5.13
C/C(=C\c1ccco1)CN(C)C(C)Cc1cc(C)ccn1 (stereo unspecified)	0.277
O=C(c1ccc(O)cn1)N1CCOC(c2ccc(Cl)c(Cl)c2)C1 (stereo unspecified)	-4.57
CN(CCO)C[C@@H]1CN(Cc2ccccc2-c2ccccc2)C[C@@H]1CO	-14
CCNC(=O)C1CCN(c2nc(-c3ccco3)nc3c2CCNCC3)C1 (stereo unspecified)	-5.87
CN(Cc1n[nH]c(=O)n1Cc1cccs1)S(C)(=O)=O	-4.2
O=C(O)[C@@H]1CN(C(=O)c2ccc(O)cc2)C[C@H]1c1cccc(F)c1	-126
CSc1ccccc1CN1CCCn2nc(CNC(=O)N(C)C)cc2C1	-25.5
Cc1nc(CN2CCCC(NCc3cccc4ccccc34)C2)no1 (stereo unspecified)	-0.819
COc1c(CNC2CCC(O)CC2)c(C(C)C)nn1C (stereo unspecified)	-6.59
Cc1csc(N2CCN(CC(=O)NCc3ccccn3)CC2C)n1 (stereo unspecified)	-4.04
CC(C)Cc1noc(CN2CCN(C(=O)c3ccccc3F)CC2)n1	-10.8
Cc1nc(C)n(CC2CCCN(CC(=O)Nc3cc(C)on3)C2)n1 (stereo unspecified)	-3.1
Cc1nc(CN2CCCC(NCc3cnc(C(C)(C)C)s3)C2)no1 (stereo unspecified)	0.38
N#Cc1cccnc1N1CCCN(C(=O)CCc2nccs2)CC1	-11.5
CCc1nc(CN2CCCN(C(=O)CCOC(C)C)CC2)cs1	-17.3
COc1cc(C)c(C(C)NC(=O)NCCCn2cncn2)cc1OC (stereo unspecified)	-16.2
Cc1noc(C(C)N2CCN(Cc3nnc(C4CC4)o3)CC2)n1 (stereo unspecified)	-11.8
CCOc1ncccc1CNC(=O)Nc1cc(C)nn1C	1.25

SMILES	cytotoxicity at 10 µM [%]
O=C(NCC(F)(F)F)C1CSCN1S(=O)(=O)c1ccc(F)cc1Cl (stereo unspecified)	-12.8
c1cnnc(N2CCCC2CNc2ncnc3sccc23)c1 (stereo unspecified)	-12.9
O=C(c1ccc2c(c1)CCC2)N1CCC(c2n[nH]c(C3CC3)n2)CC1	-8.06
CN(Cc1cnn(-c2ccccc2)n1)C1CCCN(c2cccnn2)C1 (stereo unspecified)	-9.83
Cc1cccc(OCCC(=O)NCC(C)(C)C(N)=O)c1	-6.38
Cc1cccc2nc(C(=O)N3CCC(Nc4cccnn4)CC3)cn12	-0.77
Cc1ccc(CN(CCCN2CCOCC2)Cc2[nH]cnc2C)o1	-12.9
CN(C)C(=O)COCC1CN(C2CCC2)Cc2ncn(C)c21 (stereo unspecified)	14.1
CCOCC1CN(Cc2ccoc2)Cc2nn(CC3CC3)cc21 (stereo unspecified)	-11.9
c1cc(CN2C[C@@H]3COC[C@]3(COCC3CC3)C2)ccn1	-3.29
O=C1CO[C@@H]2CN(CC3CCOCC3)C[C@H]2N1Cc1ccncc1	-139
Cc1cnc(N2CCCn3c(nnc3CN(C)C(C)C)C2)nc1	4.42
Cc1cccc(N2CCC3(CCCN(C(=O)c4cccnc4)C3)C2)n1 (stereo unspecified)	0.677
CO[C@@H]1CCN(C(=O)c2ccsc2)[C@@H]2CN(CC3CC3)C[C@@H]21	-3.1
Cn1cccc1CN1CCC2(CC1)CN(c1ccccc1)C(=O)CO2	-130
Cc1nnc(N2C[C@H](C(=O)NCC3CC3)[C@@H]3CCO[C@@H]3C2)s1	17.1
c1cnc(N2CCCC3(CCN(CC4CCOC4)CC3)C2)nc1 (stereo unspecified)	-2.21
Cc1ncncc1C(=O)N1C[C@@H]2CC[C@H]1CN(C(=O)c1ccncc1)C2	-7.61
